Hits are enriched below; roughly 11% of the tested compounds scored in any of these assays.
M1 antagonist: M1 muscarinic receptor (rat) antagonism; actives 3.4% (n = 64,000); CHO-M1 cells, Fluo-4 calcium, ACh EC80 antagonist mode; active compounds read low; B-score at 10 µM; P08482;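 active = calcium fluorescence response, raw or row-and-column corrected B-score, differing from the plate sample mean either way at a set confidence level, mostly lower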
Target sequence (P08482 whole entry, looked up): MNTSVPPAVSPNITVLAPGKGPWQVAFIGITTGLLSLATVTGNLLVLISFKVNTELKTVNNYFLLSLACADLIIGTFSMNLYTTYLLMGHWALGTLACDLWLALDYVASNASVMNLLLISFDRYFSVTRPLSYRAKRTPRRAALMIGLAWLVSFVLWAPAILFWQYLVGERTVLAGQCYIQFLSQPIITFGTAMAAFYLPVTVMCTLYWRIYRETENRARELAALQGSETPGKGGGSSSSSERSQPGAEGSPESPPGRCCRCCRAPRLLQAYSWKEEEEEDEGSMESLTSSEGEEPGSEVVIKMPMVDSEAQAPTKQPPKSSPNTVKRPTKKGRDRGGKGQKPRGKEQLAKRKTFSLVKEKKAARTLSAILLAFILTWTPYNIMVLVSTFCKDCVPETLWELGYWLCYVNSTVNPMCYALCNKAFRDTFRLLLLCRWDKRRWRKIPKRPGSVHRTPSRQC
S1P3 agonist: activates the human S1P3 receptor. Q99500. S1P3 NFAT-BLA reporter cells, agonism, FRET ratio; relative to 1 µM S1P, basal subtracted. activation, % at 4.5 µM. actives 0.1% (n = 60,000);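 active = activation above the screen-wide mean plus 3 SD, cut at about 4.5% in these data, passing the limit was not always enough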
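Assay system: CHO cells stably expressing human S1P3, Gα16 and NFAT-β-lactamase reporter. Timing: overnight plating, 4 h compound 37 °C, 2 h substrate RT. Signal: β-lactamase FRET emission ratio 460/535 nm. Measure: percent activation versus median 1 µM S1P response, basal-subtracted, per plate. Repeats: primary screen single test, confirmation screen in triplicate.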
TNAP act mid DEA: human TNAP activation, intermediate phosphate acceptor; P05186; purified TNAP, CDP-star luminescence, 100 mM DEA, 30 min; active compounds read high; scale: 0 levamisole-inhibited, 1 vehicle-only enzyme; activation factor at 20 µM; 64,000 tested, under 10 active; AID 813;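 active = activation factor of at least 2 at 20 µM, relative to controls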
M1 ag: M1 muscarinic receptor agonism; CHO-M1 cells, Fluo-4 calcium fluorescence, agonist mode; active compounds read high; B-score at 10 µM; actives 3% (n = 64,000);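 active = fluorescence rise, raw or as B-score row- and column-corrected plate score, outside the 99.7% band of its plate's samples, either direction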
D1 allo mod: D1 dopamine receptor (human) allosteric modulation | P21728 | HEK293 D1, CRE-luciferase, dopamine EC30 potentiation; actives deviate in either direction | B-score at 10 µM | actives 5.9% (n = 58,000) | AID 641;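 active = luminescence count or its row- and column-corrected plate score outside the 99.7% band of the plate's sample wells, on either side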
S1P1 ag pot: activates or potentiates agonism at human S1P1 receptor | P21453 | S1P1 CRE-bla cells, forskolin, beta-lactamase FRET, potentiator mode; S1P1 agonist co-added at EC20, 2 nM; 100% = saturating reference agonist, 0% = basal | activation, % at 9.5 µM | actives 0.57% (n = 56,000);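 active = activation above a cutoff set at the mean activation of all tested compounds plus 3 SD, cut at about 54% in these data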;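 note: forskolin at 4 µM as EC80 and the EC20 agonist is SEW2871; 100% = SEW2871 at its EC100 plus forskolin at EC80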
M1 antag conf: confirmation of rat M1 muscarinic receptor antagonists; actives 43% (n = 1,700); CHO-M1 cells, Fluo-4 calcium, ACh EC80 antagonism; active compounds read low; calcium response (max-min fluorescence) at 10 µM; AID 677; shares compounds with M1 antagonist;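 active = calcium response below the same-plate mean of wells given acetylcholine alone at its 80%-effect dose, minus 3 SD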;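 note: raw fluorescence intensity difference in arbitrary instrument units and not normalized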
mGluR4 antag: mGluR4 (human) activity, M1 antagonist secondary assay; AID 678; shares compounds with M1 antagonist; CHO-mGluR4 calcium flux, Fluo-4 fluorescence, glutamate EC80; active compounds read low; actives 0.9% (n = 1,700); fluorescence response (max-min) at 10 µM;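 active = fluorescence response below the plate's average for near-maximal glutamate wells, less 3 SD of those wells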;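 note: raw unnormalized fluorescence span taken in the window right after glutamate addition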
Numbers without * were called inactive.

O=c1c2ccccc2nnn1CSc1nnc(-c2cccc(S(=O)(=O)N3CCCCC3)c2)o1 was read as M1 antagonist -4.2*, TNAP act mid DEA 1, M1 ag 1.7, D1 allo mod 2.8, M1 antag conf 366* and mGluR4 antag 238.
For CCN(CCNS(=O)(=O)c1ccc2[nH]c(=O)sc2c1)c1ccccc1 the results were M1 antagonist -2.4*, S1P3 agonist -1, TNAP act mid DEA 0.9, M1 ag -2.1, D1 allo mod -0.36, S1P1 ag pot 32, M1 antag conf 601 and mGluR4 antag 156*.
Screening O=c1[nH]c2cc3c(cc2cc1CN(CC1CCCO1)S(=O)(=O)c1ccc(Cl)cc1)OCCO3 (stereo not given) returned M1 antagonist -4.2*, S1P3 agonist -1, TNAP act mid DEA 0.8, M1 ag 0.013, S1P1 ag pot -8, M1 antag conf 614 and mGluR4 antag 269.
`Cc1ccc(NC(=O)c2ccc3ccccc3n2)nc1` gave M1 antagonist -0.6, S1P3 agonist -1, TNAP act mid DEA 0.9, M1 ag 0.39, D1 allo mod -1.4 and S1P1 ag pot 22.
`CN(C1CCCCC1)S(=O)(=O)c1ccc(S(=O)(=O)N2CCCC2)cc1` gave M1 antagonist -3.3*, S1P3 agonist 0, TNAP act mid DEA 0.9, M1 ag 0.3, D1 allo mod -0.53, S1P1 ag pot 13, M1 antag conf 327* and mGluR4 antag 236.
O=C(Nc1ccc2snnc2c1)N1CCOCC1 was read as M1 antagonist -2.4*, S1P3 agonist 0, TNAP act mid DEA 0.9, M1 ag -1.4, S1P1 ag pot 1, M1 antag conf 599 and mGluR4 antag 208.
For CC(C)N1C(=O)C2ON(c3ccccc3)C(c3cccs3)C2C1=O (stereo not given) the results were M1 antagonist -3.8*, S1P3 agonist 3, TNAP act mid DEA 1, M1 ag -0.055, D1 allo mod -0.023, S1P1 ag pot -34, M1 antag conf 542 and mGluR4 antag 243.
Screening O=C(Nc1ccc2c(c1)CCC2)C1COc2ccccc2O1 (stereo not given) returned M1 antagonist 0.17, S1P3 agonist -1, TNAP act mid DEA 0.9, M1 ag 2, D1 allo mod 0.039 and S1P1 ag pot -25.
COCCCNC(=O)CSC1=Nc2ccccc2C2=NC(CC(=O)NCc3ccccc3)C(=O)N12 (stereo not given) was read as M1 antagonist -2.5*, S1P3 agonist 0, TNAP act mid DEA 0.9, M1 ag 0.033, D1 allo mod -0.064, S1P1 ag pot 2, M1 antag conf 678 and mGluR4 antag 246.
For CN(CCC#N)CC(=O)Nc1ccc(NC(=O)CN(C)CCC#N)cc1 the results were M1 antagonist -14*, S1P3 agonist 0, TNAP act mid DEA 0.9, M1 ag 0.74, S1P1 ag pot -15, M1 antag conf 697 and mGluR4 antag 242.
Screening O=C(NCCc1ccccc1)C1CC(c2ccccc2O)=NO1 (stereo not given) returned M1 antagonist 0.37, S1P3 agonist 0, TNAP act mid DEA 0.9, M1 ag -0.028 and D1 allo mod -1.2.
`CCc1ccccc1S(=O)(=O)Cc1ccc(C(=O)N2CCN(c3ccccn3)CC2)o1` gave M1 antagonist -0.025, S1P3 agonist 0, TNAP act mid DEA 0.9, M1 ag 2.8, D1 allo mod -0.27 and S1P1 ag pot 9.
`CCN(CC)S(=O)(=O)c1ccc2c(c1)nc(SCC(=O)NC1CC1)n2-c1ccccc1OC` gave M1 antagonist -0.057, S1P3 agonist 0, TNAP act mid DEA 0.8, M1 ag -0.22, D1 allo mod 0.094 and S1P1 ag pot 10.
Screening CC(C)NC(=O)Cn1nnc(-c2cccc(NC(=O)c3ccccc3F)c2)n1 returned M1 antagonist -17*, S1P3 agonist -1, TNAP act mid DEA 0.9, M1 ag 0.58, D1 allo mod -0.48, S1P1 ag pot 29, M1 antag conf 634 and mGluR4 antag 250.
Screening O=C1C(=C2CCCCC2)SC(=S)N1Cc1ccco1 returned M1 antagonist -7.3*, S1P3 agonist -2, TNAP act mid DEA 0.9, M1 ag -1, D1 allo mod 0.38, S1P1 ag pot 20, M1 antag conf 111* and mGluR4 antag 206.
Screening OC(CN1CCN(c2ccccc2)CC1)c1c[nH]c2ccccc12 (stereo not given) returned M1 antagonist 0.19, S1P3 agonist -2, TNAP act mid DEA 1, M1 ag 0.73, D1 allo mod -0.02 and S1P1 ag pot 2.
Cc1c(C(=O)NCc2ccccn2)oc2ccccc12 was read as M1 antagonist -0.66, S1P3 agonist 0, TNAP act mid DEA 0.9, M1 ag 0.54, D1 allo mod -0.21 and S1P1 ag pot 12.
For COc1cccc(NC(=O)CSc2nnc(-c3cc(C)n(-c4ccccc4)c3C)o2)c1 the results were M1 antagonist -2.6*, S1P3 agonist 2, TNAP act mid DEA 0.9, M1 ag 0.21, D1 allo mod -2.9, S1P1 ag pot 12, M1 antag conf 504 and mGluR4 antag 237.
`Clc1ccccc1OCCCCn1ccnc1` gave M1 antagonist 0.31, S1P3 agonist 0, TNAP act mid DEA 0.7, M1 ag 2.2, D1 allo mod -0.19 and S1P1 ag pot -14.
Cc1c(C#N)c(SCC(N)=O)nc2c1CCCC2 was read as M1 antagonist -2*, S1P3 agonist -1, TNAP act mid DEA 1, M1 ag 0.28, S1P1 ag pot -16, M1 antag conf 648 and mGluR4 antag 246.
Screening O=C(NC(NCCCN1CCOCC1)(C(F)(F)F)C(F)(F)F)C1CCCCC1 returned M1 antagonist 0.17, S1P3 agonist 0, TNAP act mid DEA 0.9, M1 ag -1.2, D1 allo mod 0.54 and S1P1 ag pot -2.
Screening CCOC(=O)CSc1nnc(N)s1 returned M1 antagonist 0.61, S1P3 agonist 0, TNAP act mid DEA 0.9, M1 ag 1.2, D1 allo mod -0.84 and S1P1 ag pot -18.
`Cc1cccc(-n2c(CNC(=O)c3ccccc3)nnc2SCC(=O)Nc2nccs2)c1` gave M1 antagonist 0.87, S1P3 agonist 0, TNAP act mid DEA 0.9, M1 ag -1.1, D1 allo mod 3.7 and S1P1 ag pot -3.

Screens as filed in PubChem.
